This is an account of results in ChEMBL document CHEMBL1800057, “Discovery of dual inducible/neuronal nitric oxide synthase (iNOS/nNOS) inhibitor development candidate 4-((2-cyclobutyl-1H-imidazo[4,5-b]pyrazin-1-yl)methyl)-7,8-difluoroquinolin-2(1H)-one (KD7332) part 2: identification of a novel, potent, and selective series of benzimidazole-quinolinone …” (J Med Chem, 2010).

Each structure is given as a SMILES string. Bounds are passed on as bounds.

Data set [1] is described as follows: Plasma clearance in mouse at 3 mg/kg, iv and 10 mg/kg, po. The class given is ADME, organism-based.
Data set [2] has as its target Cytochrome P450 2C19 (Homo sapiens, UniProt P33261). The experiment in a line: Inhibition of human CYP2C19. Type of data set: ADME.
The target in data set [3] is T1, Nitric oxide synthase 3 (Homo sapiens, UniProt P29474).
T1 sequence (P29474 whole entry): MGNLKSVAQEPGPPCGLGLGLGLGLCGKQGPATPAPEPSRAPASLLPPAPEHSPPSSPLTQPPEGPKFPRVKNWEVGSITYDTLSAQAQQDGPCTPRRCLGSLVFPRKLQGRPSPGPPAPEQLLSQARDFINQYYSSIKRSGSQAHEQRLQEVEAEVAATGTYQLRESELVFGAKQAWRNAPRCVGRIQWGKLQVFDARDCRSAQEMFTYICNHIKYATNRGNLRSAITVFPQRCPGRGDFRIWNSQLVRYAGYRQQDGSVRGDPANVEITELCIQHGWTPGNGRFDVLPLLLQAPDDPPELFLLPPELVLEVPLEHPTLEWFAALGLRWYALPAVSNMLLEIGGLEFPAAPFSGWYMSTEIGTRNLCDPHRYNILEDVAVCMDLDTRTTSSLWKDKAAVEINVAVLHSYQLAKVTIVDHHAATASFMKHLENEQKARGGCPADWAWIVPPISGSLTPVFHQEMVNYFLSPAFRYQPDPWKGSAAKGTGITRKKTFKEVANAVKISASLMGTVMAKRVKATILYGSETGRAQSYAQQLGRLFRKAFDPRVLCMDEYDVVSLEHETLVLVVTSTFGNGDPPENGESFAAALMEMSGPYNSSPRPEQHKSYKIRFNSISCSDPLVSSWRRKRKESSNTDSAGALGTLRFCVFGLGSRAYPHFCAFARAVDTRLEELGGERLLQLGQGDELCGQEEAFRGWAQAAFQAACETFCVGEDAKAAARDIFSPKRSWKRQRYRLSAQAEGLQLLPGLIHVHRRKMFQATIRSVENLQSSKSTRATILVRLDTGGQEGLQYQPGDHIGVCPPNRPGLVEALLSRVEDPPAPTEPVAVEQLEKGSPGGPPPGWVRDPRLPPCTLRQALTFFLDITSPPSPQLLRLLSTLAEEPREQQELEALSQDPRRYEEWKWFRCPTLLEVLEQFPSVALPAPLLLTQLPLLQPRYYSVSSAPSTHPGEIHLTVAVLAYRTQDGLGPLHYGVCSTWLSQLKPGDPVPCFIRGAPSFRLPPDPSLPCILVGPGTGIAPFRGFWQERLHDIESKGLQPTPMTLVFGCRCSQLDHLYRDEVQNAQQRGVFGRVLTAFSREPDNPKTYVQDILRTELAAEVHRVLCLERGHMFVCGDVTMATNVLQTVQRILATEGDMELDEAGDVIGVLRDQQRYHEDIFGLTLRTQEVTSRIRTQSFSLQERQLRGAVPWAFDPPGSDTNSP
The experiment in a line: Inhibition of human eNOS expressed in HEK293 cells assessed as inhibition A23187 induced nitric oxide production incubated for 24 hrs measured after 18 hrs of […] challenge using 2,3-diaminonaphthalene by fluorescence assay. The class given is cell-based. Summed up: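 HEK293 cells transfected for 4 h at 37 °C with human nNOS (10 μg) or human eNOS (15 μg) plasmid (Fugene 6, 3:1). Cells replated at 5e5 cells/mL and dosed with compound at once; SEITU (100 μM final) as positive control. After 24 h, cells activated with A23187 (83 nM final) for eNOS or ionomycin (30 μM final) for nNOS. NO read 18 h later as nitrite-DAN fluorescence.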

Data set [4] has as its target T2, Nitric oxide synthase, inducible (Mus musculus, UniProt P29477).
T2 sequence (P29477 whole entry): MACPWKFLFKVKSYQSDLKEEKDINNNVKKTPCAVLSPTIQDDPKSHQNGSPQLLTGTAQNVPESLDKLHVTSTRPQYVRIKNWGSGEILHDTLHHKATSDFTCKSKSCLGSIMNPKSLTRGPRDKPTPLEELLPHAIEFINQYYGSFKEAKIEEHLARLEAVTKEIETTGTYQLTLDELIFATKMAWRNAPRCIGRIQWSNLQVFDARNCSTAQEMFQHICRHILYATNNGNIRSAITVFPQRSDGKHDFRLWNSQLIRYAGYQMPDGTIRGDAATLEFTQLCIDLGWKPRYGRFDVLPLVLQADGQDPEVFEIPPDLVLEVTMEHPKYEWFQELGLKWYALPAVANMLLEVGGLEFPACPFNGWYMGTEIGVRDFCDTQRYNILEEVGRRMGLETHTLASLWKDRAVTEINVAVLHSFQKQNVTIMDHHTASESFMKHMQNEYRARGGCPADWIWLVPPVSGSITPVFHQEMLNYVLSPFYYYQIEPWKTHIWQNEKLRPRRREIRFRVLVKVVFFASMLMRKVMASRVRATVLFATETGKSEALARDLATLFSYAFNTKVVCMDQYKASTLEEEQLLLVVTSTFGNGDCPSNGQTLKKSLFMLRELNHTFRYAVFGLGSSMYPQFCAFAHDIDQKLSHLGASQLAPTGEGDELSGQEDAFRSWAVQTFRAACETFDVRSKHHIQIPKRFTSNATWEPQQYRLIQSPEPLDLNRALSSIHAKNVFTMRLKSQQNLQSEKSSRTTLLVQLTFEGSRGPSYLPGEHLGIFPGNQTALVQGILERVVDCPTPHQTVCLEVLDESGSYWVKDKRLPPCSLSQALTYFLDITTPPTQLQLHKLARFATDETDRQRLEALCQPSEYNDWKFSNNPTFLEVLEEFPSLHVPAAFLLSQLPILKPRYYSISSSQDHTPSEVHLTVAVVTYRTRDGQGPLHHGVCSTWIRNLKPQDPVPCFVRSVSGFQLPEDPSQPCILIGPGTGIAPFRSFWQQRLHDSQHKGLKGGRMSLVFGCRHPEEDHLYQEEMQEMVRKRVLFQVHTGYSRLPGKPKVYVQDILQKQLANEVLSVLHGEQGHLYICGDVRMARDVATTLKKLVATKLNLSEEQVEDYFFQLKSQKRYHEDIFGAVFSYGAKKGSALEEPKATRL
The experiment in a line: Inhibition of mouse iNOS expressed in HEK293 cells assessed as inhibition of nitric oxide production after 18 hrs using 2,3-diaminonaphthalene by fluorescence assay. The class given is cell-based. Summed up: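 HEK293 cells grown to ~70% confluence in DMEM/10% FBS with pen/strep, transiently transfected with 10 μg human or murine iNOS plasmid plus Fugene 6 for 4 h at 37 °C, 10% CO2. Cells replated at 5e5 cells/mL and dosed with compound at once; 1400W (100 μM final) as positive control. After 18 h, DAN (10 μg/mL final) in HCl (0.1 N final) added for 20 min at room temperature. Fluorescence read after NaOH (0.12 N final).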

Chain of Cytochrome P450 2C19 (P33261 whole entry): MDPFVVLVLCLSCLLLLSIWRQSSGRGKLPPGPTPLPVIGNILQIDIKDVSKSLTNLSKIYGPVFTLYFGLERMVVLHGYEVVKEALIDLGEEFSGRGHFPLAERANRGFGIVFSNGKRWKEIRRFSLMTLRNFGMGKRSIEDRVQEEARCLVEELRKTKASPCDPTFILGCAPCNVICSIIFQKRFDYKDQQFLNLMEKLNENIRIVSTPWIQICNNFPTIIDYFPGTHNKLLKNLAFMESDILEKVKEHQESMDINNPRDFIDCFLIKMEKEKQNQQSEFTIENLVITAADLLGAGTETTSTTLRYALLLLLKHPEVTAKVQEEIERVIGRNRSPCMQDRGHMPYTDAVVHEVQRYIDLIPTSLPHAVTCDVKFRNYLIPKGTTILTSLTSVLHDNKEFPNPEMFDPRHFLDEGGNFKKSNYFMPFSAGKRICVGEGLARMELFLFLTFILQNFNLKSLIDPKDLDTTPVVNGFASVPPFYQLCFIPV

Usually EC50 stands for the concentration that produces a half-maximal response. `O=c1cc(Cn2c(C3CCC3)nc3nccnc32)c2ccc(F)c(F)c2[nH]1`: in data set [1], the clearance is 4.5 mL/min/kg. Further, the values for the EC50 in data set [2], in data set [3] and in data set [4] were greater than 38 µM, 16.5 µM and 0.43 µM, respectively.

Compound `O=c1cc(Cn2c(C3CC(F)(F)C3)nc3nccnc32)c2cccc(F)c2[nH]1` yielded a clearance in data set [1] of 6.2 mL/min/kg. Also, the EC50 in data set [2] was 27 µM; in data set [3] it was greater than 100 µM; in data set [4], 3.3 µM.

In turn, `O=c1cc(Cn2c(C3CCC3)nc3nccnc32)c2cccc(F)c2[nH]1` showed a clearance in data set [1] of 5.9 mL/min/kg. Moreover, the EC50 is greater than 60 µM in data set [2], 26 µM in data set [3] and 1.3 µM in data set [4].

For the compound `CC(C)Cc1nc2ccccc2n1Cc1cc(=O)[nH]c2c(F)c(F)ccc12`, the clearance in data set [1] came to 12 mL/min/kg. Moreover, the EC50 in data set [3] was greater than 100 µM; in data set [4], 3.1 µM.

Compound `CC(C)Cc1nc2nccnc2n1Cc1cc(=O)[nH]c2c(F)c(F)ccc12` returned a clearance in data set [1] of 6.1 mL/min/kg. For the same compound, the EC50 in data set [2] was greater than 60 µM; in data set [3], 39 µM; in data set [4], 0.44 µM.
